Series [1] can be described thus: Cmax in monkey serum at 1 mg/kg, po by LC-MS/MS analysis. The settings on record: rhesus monkey. The class given is ADME, organism-based, Macaca mulatta. Further details: dose 1 mg/kg, route oral. Summed up:
(§1)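 Oral dosing of fasting monkeys (two animals) at 1.0 mg/kg, given as HCl salts. Plasma was sampled at 0.5, 1, 2, 4, 8 and 24 h for ex vivo anti-fXa inhibition (%) and for drug concentration. AUC, Cmax, C24 h and the Cmax/C24 h ratio were taken from the plasma concentrations.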

Series [2] can be described thus: AUC in monkey serum at 1 mg/kg, po by LC-MS/MS analysis. It is filed as ADME, organism-based, Macaca mulatta. Further details: dose 1 mg/kg, route oral. The settings on record: rhesus monkey. The gist of the method: as §1
Series [3] is described as follows: Drug level in monkey serum at 1 mg/kg, po at 24 hrs by LC-MS/MS analysis. It is filed as ADME, organism-based, Macaca mulatta. Further details: dose 1 mg/kg, route oral. The following applies: rhesus monkey, read-out: Drug uptake. The gist of the method:
as §1

A short description of series [4]: Metabolic stability in human liver microsomes at 1 uM after 20 to 30 mins by LC/MS/MS analysis in presence of NADPH. The class given is ADME, Microsome. The settings on record: read-out: Stability. Summed up: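 Metabolic stability read as percent remaining after incubation with human liver microsomes in vitro.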
On the technique in general: Liver microsomes are vesicles of endoplasmic reticulum, rich in cytochrome P450 enzymes.

Series [5] can be described thus: 1-Octanol-phosphate buffered saline distribution coefficient, log D of the compound at pH 7.4 after 30 mins by shake flask method. The class given is physicochemical. The gist of the method: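 Log D measured as the partition between 1-octanol and phosphate buffered saline, pH 7.4.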
A short description of series [6]: Solubility of the compound in Japanese pharmacopoeia first fluid at pH 1.2 at 10 mM after 12 hrs. It is filed as physicochemical. Summed up:
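Solubility measured in Japanese Pharmacopoeia First Fluid, pH 1.2.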

Series [7] in a line: Solubility of the compound in Japanese pharmacopoeia second fluid at pH 6.8 at 10 mM after 12 hrs. The class given is physicochemical. The gist of the method: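 Solubility measured in Japanese Pharmacopoeia Second Fluid, pH 6.8.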
Series [8] can be described thus: Bioavailability in monkey at 1 mg/kg, iv after 24 hrs by LC-MS/MS analysis. It is filed as ADME, organism-based, Macaca mulatta. The following applies: rhesus monkey, in vivo.

Values after ≈ are worked out from the molar mass of the structure shown.

Consider `CN1CCc2nc(C(=O)Nc3ccccc3CNC(=O)c3ccc(Cl)s3)sc2C1.Cl`, for which the peak level in series [1] (Cmax) was 95.9 ng/mL. In addition, the AUC – broadly, the area under the concentration-time curve, a measure of exposure – in series [2] came out at 346 ng·h/mL. The concentration at 24 h in series [3] was found to be 0.6 ng/mL.

`CC(C)N1CCc2nc(C(=O)Nc3c(CNC(=O)c4ccc(Cl)s4)cccc3C(=O)O)sc2C1`: the remaining at 1 µM in series [4] was 96%. The logD (in general, lipophilicity at a set pH, counting ionised and neutral species) at 0.5 h in series [5] stood at 0.28. Also, the solubility at 12 h, 10000 µM in series [6] and in series [7] was 1000 µg/mL (≈ 1930 µM) throughout.

As for `CC(C)N1CCc2nc(C(=O)Nc3cc(C(=O)O)ccc3CCC(=O)Nc3ccc(Cl)cc3)sc2C1`, the remaining at 1 µM in series [4] was determined as 100%. Moreover, in series [5], the logD at 0.5 h was 0.82. Further, the solubility – broadly, how much of the substance goes into solution per volume – at 12 h, 10000 µM in series [6] was 490 µg/mL (≈ 930 µM); in series [7] it was 720 µg/mL (≈ 1370 µM). In series [8], the bioavailability (commonly dose-corrected exposure relative to a reference, in per cent) stood at 67%.

For the compound `CC(C)N1CCc2nc(C(=O)Nc3cc(C(=O)O)ccc3CNC(=O)c3ccc(Cl)s3)sc2C1.Cl`, in series [1], the concentration peaked (Cmax) at 67.1 ng/mL. For the same compound, the AUC in series [2] came to 605 ng·h/mL. The concentration at 24 h in series [3] turned out to be 7.1 ng/mL.

In the case of `CC(C)N1CCc2nc(C(=O)Nc3cc(C(=O)O)ccc3CCC(=O)Nc3ccc(Cl)cn3)sc2C1.Cl`, the concentration in series [1] peaked (Cmax) at 98 ng/mL. Further, the AUC in series [2] was determined as 785 ng·h/mL. In addition, the concentration at 24 h in series [3] amounted to 9.5 ng/mL.

As to `CC(C)N1CCc2nc(C(=O)Nc3cc(C(=O)O)ccc3CCC(=O)Nc3ccc(F)cc3)sc2C1`, the remaining at 1 µM in series [4] amounted to 94%. The compound also returned a logD at 0.5 h in series [5] of 0.27. In addition, the results for the solubility at 12 h, 10000 µM in series [6] and in series [7] were 980 µg/mL (≈ 1920 µM) and 140 µg/mL (≈ 274 µM), respectively.

Turning to `CCOc1cc(C(=O)O)cc(NC(=O)c2nc3c(s2)CN(C(C)C)CC3)c1CCC(=O)Nc1ccc(Cl)cc1`, the remaining at 1 µM in series [4] is 93%. The logD at 0.5 h in series [5] worked out at 1.62. For the same compound, the values for the solubility at 12 h, 10000 µM in series [6] and in series [7] were 370 µg/mL (≈ 648 µM) and 3 µg/mL (≈ 5.25 µM), respectively.

Consider `CC(C)N1CCc2nc(C(=O)Nc3cc(C(=O)O)cc(C(F)(F)F)c3CCC(=O)Nc3ccc(Cl)cc3)sc2C1`, for which the remaining at 1 µM in series [4] came out at 77%. In series [5], this compound came in with a logD at 0.5 h of 1.64. Besides, the solubility at 12 h, 10000 µM in series [6] amounted to 700 µg/mL (≈ 1180 µM); in series [7], 310 µg/mL (≈ 521 µM).

With `CN1CCc2nc(C(=O)Nc3cc(C(=O)O)ccc3CNC(=O)c3ccc(Cl)s3)sc2C1.Cl`, in series [1], the Cmax (as a rule, the peak of the concentration-time curve) came to 25.8 ng/mL. This compound came in with an AUC in series [2] of 247 ng·h/mL. The concentration at 24 h in series [3] is 4 ng/mL.

`CC(C)N1CCc2nc(C(=O)Nc3cc(C(=O)O)ccc3CCC(=O)Nc3ccc(Cl)cc3)sc2C1.Cl` showed a Cmax in series [1] of 87 ng/mL. The same compound returned an AUC in series [2] of 1370 ng·h/mL. Also, in series [3], the concentration at 24 h stood at 26 ng/mL.

Consider `CC(C)N1CCc2nc(C(=O)Nc3c(CNC(=O)c4ccc(Cl)s4)cccc3C(=O)O)sc2C1.Cl`, for which the Cmax in series [1] is 50.5 ng/mL. The AUC in series [2] was found to be 221 ng·h/mL. In addition, the concentration at 24 h in series [3] was 2 ng/mL.

In the case of `CC(C)N1CCc2nc(C(=O)Nc3cc(C(=O)O)cc(F)c3CCC(=O)Nc3ccc(Cl)cc3)sc2C1.Cl`, in series [1], the Cmax came out at 32 ng/mL. The AUC in series [2] amounted to 448 ng·h/mL. In addition, the concentration at 24 h in series [3] came out at 6.1 ng/mL.

As to `COc1cc(C(=O)O)cc(NC(=O)c2nc3c(s2)CN(C(C)C)CC3)c1CCC(=O)Nc1ccc(Cl)cc1`, the remaining at 1 µM in series [4] stood at 87%. The logD at 0.5 h in series [5] is 1.15. The solubility at 12 h, 10000 µM in series [6] turned out to be 810 µg/mL (≈ 1450 µM); in series [7], 39 µg/mL (≈ 70 µM).

Consider `CC(C)N1CCc2nc(C(=O)Nc3cc(C(=O)O)cc(F)c3CCC(=O)Nc3ccc(Cl)cc3)sc2C1`, for which the remaining at 1 µM in series [4] worked out at 100%. In series [5], this compound returned a logD at 0.5 h of 1.1. Moreover, the solubility at 12 h, 10000 µM in series [6] came to 970 µg/mL (≈ 1780 µM); in series [7], 11 µg/mL (≈ 20.2 µM).

With `O=C(NCc1cccc(C(=O)O)c1NC(=O)c1nc2c(s1)COCC2)c1ccc(Cl)s1`, the remaining at 1 µM in series [4] worked out at 57%. For the same compound, the logD at 0.5 h in series [5] was -0.12. The solubility at 12 h, 10000 µM in series [6] was found to be 2 µg/mL (≈ 4.18 µM); in series [7] it was 930 µg/mL (≈ 1950 µM).

As to `CN1CCc2nc(C(=O)Nc3cc(C(=O)O)ccc3CCC(=O)Nc3ccc(Cl)cn3)sc2C1`, the remaining at 1 µM in series [4] was found to be 92%. The compound further registered a logD at 0.5 h in series [5] of -0.28. The solubility at 12 h, 10000 µM in series [6] amounted to 250 µg/mL (≈ 500 µM); in series [7] it was 210 µg/mL (≈ 420 µM).

With `CC(CF)N1CCc2nc(C(=O)Nc3cc(C(=O)O)ccc3CNC(=O)c3ccc(Cl)s3)sc2C1` (configuration not stated), in series [4], the remaining at 1 µM is 94%. This compound also came in with a logD at 0.5 h in series [5] of 0.45. Moreover, the solubility at 12 h, 10000 µM in series [6] is 160 µg/mL (≈ 298 µM); in series [7], 580 µg/mL (≈ 1080 µM).

On to `CCN1CCc2nc(C(=O)Nc3cc(C(=O)O)ccc3CNC(=O)c3ccc(Cl)s3)sc2C1`, for which the remaining at 1 µM in series [4] amounted to 97%. Besides, the logD at 0.5 h in series [5] is 0.14. Also, the results for the solubility at 12 h, 10000 µM in series [6] and in series [7] were 230 µg/mL (≈ 455 µM) and 1000 µg/mL (≈ 1980 µM), respectively.

`CN1CCc2nc(C(=O)Nc3c(CNC(=O)c4ccc(Cl)s4)cccc3C(N)=O)sc2C1.Cl`: the Cmax in series [1] came out at 109 ng/mL. For the same compound, the AUC in series [2] was determined as 285 ng·h/mL.

On to `COCC(C)N1CCc2nc(C(=O)Nc3cc(C(=O)O)ccc3CNC(=O)c3ccc(Cl)s3)sc2C1` (configuration not stated), for which the remaining at 1 µM in series [4] was 100%. In series [5], this compound registered a logD at 0.5 h of 0.41. Besides, the solubility at 12 h, 10000 µM in series [6] amounted to 610 µg/mL (≈ 1110 µM); in series [7], 1000 µg/mL (≈ 1820 µM).

Compound `CC(C)N1CCc2nc(C(=O)Nc3cc(C(=O)O)cc(Cl)c3CCC(=O)Nc3ccc(Cl)cc3)sc2C1.Cl` gave a Cmax in series [1] of 67 ng/mL. In series [2], this compound returned an AUC of 724 ng·h/mL. Besides, in series [3], the concentration at 24 h stood at 17 ng/mL.

In the case of `CC(C)N1CCc2nc(C(=O)Nc3cc(C(=O)O)ccc3CCC(=O)Nc3ccc(Br)cc3)sc2C1`, in series [4], the remaining at 1 µM is 88%. This compound also gave a logD at 0.5 h in series [5] of 1.08. Also, the results for the solubility at 12 h, 10000 µM in series [6] and in series [7] were 65 µg/mL (≈ 114 µM) and 520 µg/mL (≈ 910 µM), respectively.

Consider `CC(C)N1CCc2nc(C(=O)Nc3cc(C(=O)O)cc(Cl)c3CCC(=O)Nc3ccc(Cl)cc3)sc2C1`, for which, in series [4], the remaining at 1 µM was found to be 93%. Further, the logD at 0.5 h in series [5] was found to be 1.61. Also, the solubility at 12 h, 10000 µM was determined as 450 µg/mL (≈ 801 µM) in series [6] and 160 µg/mL (≈ 285 µM) in series [7]. Further, the bioavailability in series [8] came to 52%.

Regarding `O=C(O)c1ccc(CNC(=O)c2ccc(Cl)s2)c(NC(=O)c2nc3c(s2)CN(C(CF)CF)CC3)c1`, the remaining at 1 µM in series [4] came out at 100%. This compound returned a logD at 0.5 h in series [5] of 0.44. For the same compound, the solubility at 12 h, 10000 µM in series [6] was determined as 120 µg/mL (≈ 216 µM); in series [7] it was 870 µg/mL (≈ 1570 µM).

For `CC(C)N1CCc2nc(C(=O)Nc3cc(C(=O)O)ccc3CCC(=O)Nc3ccc(Cl)cn3)sc2C1`, the remaining at 1 µM in series [4] turned out to be 100%. In addition, the logD at 0.5 h in series [5] was determined as 0.23. Moreover, the solubility at 12 h, 10000 µM in series [6] was 810 µg/mL (≈ 1530 µM); in series [7] it was 86 µg/mL (≈ 163 µM).

`CC(C)N1CCc2nc(C(=O)Nc3cc(C(=O)O)ccc3CNC(=O)c3ccc(Cl)s3)sc2C1`: the remaining at 1 µM in series [4] is 96%. The compound also showed a logD at 0.5 h in series [5] of 0.57. The solubility at 12 h, 10000 µM in series [6] was found to be 49 µg/mL (≈ 94.4 µM); in series [7], 41 µg/mL (≈ 79 µM). This compound registered a bioavailability in series [8] of 51%.

(Values after ChEMBL document CHEMBL1921766, “Orally active zwitterionic factor Xa inhibitors with long duration of action” (Bioorg Med Chem Lett, 2011).)
